# Measured values: ChEMBL document CHEMBL4680175, “Sulfonamide-based ring-fused analogues for CAN508 as novel carbonic anhydrase inhibitors endowed with antitumor activity: Design, synthesis, and in vitro biological evaluation” (Eur J Med Chem, 2020)
# Legend:
# HCT-116 = assay: Antitumor activity against human HCT116 cells assessed as cell growth inhibition at 10 uM incubated for 48 hrs by sulforhodamine B assay; type: functional; conditions: read-out: GI
# Procedure, shortened: (§1)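 NCI Drug Evaluation Branch protocol: primary single-dose screen at 10 μM across a 57-line human cancer panel. Drug exposure is 48 h. Cell growth and viability are read by sulforhodamine B assay. Data are given as a mean graph of percent growth of treated cells and reported as percentage growth inhibition (GI%).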
# SN12C = assay: Antitumor activity against human SN12C cells assessed as cell growth inhibition at 10 uM incubated for 48 hrs by sulforhodamine B assay; type: functional; conditions: read-out: GI; procedure, shortened: as §1
# Carbonic anhydrase 12 = Carbonic anhydrase 12 (Homo sapiens, UniProt O43570); assay: Inhibition of recombinant human carbonic anhydrase 12 preincubated with enzyme for 15 mins by phenol red dye based stopped flow CO2 hydrase assay
# Chain of Carbonic anhydrase 12 (O43570 whole entry): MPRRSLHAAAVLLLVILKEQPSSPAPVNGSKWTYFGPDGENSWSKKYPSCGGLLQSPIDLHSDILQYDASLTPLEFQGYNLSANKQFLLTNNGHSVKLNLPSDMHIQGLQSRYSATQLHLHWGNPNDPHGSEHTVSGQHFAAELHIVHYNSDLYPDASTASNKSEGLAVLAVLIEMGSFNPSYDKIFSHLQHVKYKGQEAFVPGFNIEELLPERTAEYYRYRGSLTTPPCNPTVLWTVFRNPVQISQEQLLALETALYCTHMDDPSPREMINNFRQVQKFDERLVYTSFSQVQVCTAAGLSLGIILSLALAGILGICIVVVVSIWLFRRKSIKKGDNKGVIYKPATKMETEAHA
# NCI-H460 = assay: Antitumor activity against human NCI-H460 cells assessed as cell growth inhibition at 10 uM incubated for 48 hrs by sulforhodamine B assay; type: functional; conditions: read-out: GI; procedure, shortened: as §1
# NCI-H322M = assay: Antitumor activity against human NCI-H322M cells assessed as cell growth inhibition at 10 uM incubated for 48 hrs by sulforhodamine B assay; type: functional; conditions: read-out: GI; procedure, shortened: as §1
# HOP-62 = assay: Antitumor activity against human HOP62 cells assessed as cell growth inhibition at 10 uM incubated for 48 hrs by sulforhodamine B assay; type: functional; conditions: read-out: GI; procedure, shortened: as §1
# DU-145 = assay: Antitumor activity against human DU-145 cells assessed as cell growth inhibition at 10 uM incubated for 48 hrs by sulforhodamine B assay; type: functional; conditions: read-out: GI; procedure, shortened: as §1
# NCI-H226 = assay: Antitumor activity against human NCI-H226 assessed as cell growth inhibition at 10 uM incubated for 48 hrs by sulforhodamine B assay; type: functional; conditions: read-out: GI; procedure, shortened: as §1
# NCI-H522 = assay: Antitumor activity against human NCI-H522 cells assessed as cell growth inhibition at 10 uM incubated for 48 hrs by sulforhodamine B assay; type: functional; conditions: read-out: GI; procedure, shortened: as §1
# T47D = assay: Antitumor activity against human T-47D cells assessed as cell growth inhibition at 10 uM incubated for 48 hrs by sulforhodamine B assay; type: functional; conditions: read-out: GI
# Procedure, shortened: (§2)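 NCI one-dose screen: 57-cell-line panel exposed at 10 μM for 48 h, Drug Evaluation Branch protocol. Growth and viability read by sulforhodamine B; data given as percent growth inhibition from the mean-graph of percent growth of treated cells.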
# SNB-75 = assay: Antitumor activity against human SNB-75 cells assessed as cell growth inhibition at 10 uM incubated for 48 hrs by sulforhodamine B assay; type: functional; conditions: read-out: GI; procedure, shortened: as §2
# MOLT-4 = assay: Antitumor activity against human MOLT4 cells assessed as cell growth inhibition at 10 uM incubated for 48 hrs by sulforhodamine B assay; type: functional; conditions: read-out: GI; procedure, shortened: as §1
# SF-539 = assay: Antitumor activity against human SF539 cells assessed as cell growth inhibition at 10 uM incubated for 48 hrs by sulforhodamine B assay; type: functional; conditions: read-out: GI; procedure, shortened: as §1
# [1] = biological target: Cyclin-dependent kinase 2/cyclin E1 (Homo sapiens, UniProt P24941); assay: Inhibition of CDK2/cyclin E (unknown origin) expressed in baculovirus infected Sf21 insect cells using histone H1 as substrate in presence of [gamma33P]ATP
# BT-549 = assay: Antitumor activity against human BT-549 cells assessed as cell growth inhibition at 10 uM incubated for 48 hrs by sulforhodamine B assay; type: functional; conditions: read-out: GI; procedure, shortened: as §1
# Carbonic anhydrase 1 = Carbonic anhydrase 1 (Homo sapiens, UniProt P00915); assay: Inhibition of recombinant human carbonic anhydrase 1 preincubated with enzyme for 15 mins by phenol red dye based stopped flow CO2 hydrase assay
# Chain of Carbonic anhydrase 1 (P00915 whole entry): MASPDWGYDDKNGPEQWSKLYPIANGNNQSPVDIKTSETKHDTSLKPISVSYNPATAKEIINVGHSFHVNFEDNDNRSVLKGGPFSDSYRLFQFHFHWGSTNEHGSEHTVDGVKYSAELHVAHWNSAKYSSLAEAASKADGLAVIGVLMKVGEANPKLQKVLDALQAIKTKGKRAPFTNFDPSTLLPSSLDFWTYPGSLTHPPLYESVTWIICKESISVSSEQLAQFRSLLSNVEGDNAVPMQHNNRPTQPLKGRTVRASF
# MCF7 = assay: Antitumor activity against human MCF7 cells assessed as cell growth inhibition at 10 uM incubated for 48 hrs by sulforhodamine B assay; type: functional; conditions: read-out: GI; procedure, shortened: as §1
# UO-31 = assay: Antitumor activity against human UO-31 cells assessed as cell growth inhibition at 10 uM incubated for 48 hrs by sulforhodamine B assay; type: functional; conditions: read-out: GI; procedure, shortened: as §2
# SK-MEL-2 = assay: Antitumor activity against human SK-MEL-2 cells assessed as cell growth inhibition at 10 uM incubated for 48 hrs by sulforhodamine B assay; type: functional; conditions: read-out: GI; procedure, shortened: as §1
# RXF 393 = assay: Antitumor activity against human RXF 393 cells assessed as cell growth inhibition at 10 uM incubated for 48 hrs by sulforhodamine B assay; type: functional; conditions: read-out: GI; procedure, shortened: as §1
# Malme-3M = assay: Antitumor activity against human MALME-3M cells assessed as cell growth inhibition at 10 uM incubated for 48 hrs by sulforhodamine B assay; type: functional; conditions: read-out: GI; procedure, shortened: as §1
# U-251 = assay: Antitumor activity against human U251 cells assessed as cell growth inhibition at 10 uM incubated for 48 hrs by sulforhodamine B assay; type: functional; conditions: read-out: GI; procedure, shortened: as §2
# SK-MEL-5 = assay: Antitumor activity against human SK-MEL-5 cells assessed as cell growth inhibition at 10 uM incubated for 48 hrs by sulforhodamine B assay; type: functional; conditions: read-out: GI; procedure, shortened: as §1
# Carbonic anhydrase 9 = Carbonic anhydrase 9 (Homo sapiens, UniProt Q16790); assay: Inhibition of recombinant human carbonic anhydrase 9 preincubated with enzyme for 15 mins by phenol red dye based stopped flow CO2 hydrase assay
# CCRF-CEM = assay: Antitumor activity against human CCRF-CEM cells assessed as cell growth inhibition at 10 uM incubated for 48 hrs by sulforhodamine B assay; type: functional; conditions: read-out: GI; procedure, shortened: as §1
# MDA-MB-231 = assay: Antitumor activity against human MDA-MB-231/ATCC cells assessed as cell growth inhibition at 10 uM incubated for 48 hrs by sulforhodamine B assay; type: functional; conditions: read-out: GI; procedure, shortened: as §1
# HOP-92 = assay: Antitumor activity against human HOP92 cells assessed as cell growth inhibition at 10 uM incubated for 48 hrs by sulforhodamine B assay; type: functional; conditions: read-out: GI; procedure, shortened: as §1
# PC-3 = assay: Antitumor activity against human PC-3 cells assessed as cell growth inhibition at 10 uM incubated for 48 hrs by sulforhodamine B assay; type: functional; conditions: read-out: GI; procedure, shortened: as §1
# Hs-578T = assay: Antitumor activity against human HS 578T cells assessed as cell growth inhibition at 10 uM incubated for 48 hrs by sulforhodamine B assay; type: functional; conditions: read-out: GI; procedure, shortened: as §1
# IGROV-1 = assay: Antitumor activity against human IGROV1 cells assessed as cell growth inhibition at 10 uM incubated for 48 hrs by sulforhodamine B assay; type: functional; conditions: read-out: GI; procedure, shortened: as §1
# SF-268 = assay: Antitumor activity against human SF268 cells assessed as cell growth inhibition at 10 uM incubated for 48 hrs by sulforhodamine B assay; type: functional; conditions: read-out: GI; procedure, shortened: as §1
# Carbonic anhydrase 2 = Carbonic anhydrase 2 (Homo sapiens, UniProt P00918); assay: Inhibition of recombinant human carbonic anhydrase 2 preincubated with enzyme for 15 mins by phenol red dye based stopped flow CO2 hydrase assay
# LOX IMVI = assay: Antitumor activity against human LOX IMVI cells assessed as cell growth inhibition at 10 uM incubated for 48 hrs by sulforhodamine B assay; type: functional; conditions: read-out: GI; procedure, shortened: as §1
# CDK9/cyclin T1 = CDK9/cyclin T1 (Homo sapiens, UniProt P50750); assay: Inhibition of human full-length N-terminal GST/His6-tagged CDK9 (1 to 372 residues)/His6-tagged Cyclin-T1 (1 to 726 residues) expressed in sf9 cells using (YSPTSPS)2KK peptide as substrate in presence of [gamma33P]ATP
# Chain of CDK9/cyclin T1 (O60563 whole entry, the tested form may be a part): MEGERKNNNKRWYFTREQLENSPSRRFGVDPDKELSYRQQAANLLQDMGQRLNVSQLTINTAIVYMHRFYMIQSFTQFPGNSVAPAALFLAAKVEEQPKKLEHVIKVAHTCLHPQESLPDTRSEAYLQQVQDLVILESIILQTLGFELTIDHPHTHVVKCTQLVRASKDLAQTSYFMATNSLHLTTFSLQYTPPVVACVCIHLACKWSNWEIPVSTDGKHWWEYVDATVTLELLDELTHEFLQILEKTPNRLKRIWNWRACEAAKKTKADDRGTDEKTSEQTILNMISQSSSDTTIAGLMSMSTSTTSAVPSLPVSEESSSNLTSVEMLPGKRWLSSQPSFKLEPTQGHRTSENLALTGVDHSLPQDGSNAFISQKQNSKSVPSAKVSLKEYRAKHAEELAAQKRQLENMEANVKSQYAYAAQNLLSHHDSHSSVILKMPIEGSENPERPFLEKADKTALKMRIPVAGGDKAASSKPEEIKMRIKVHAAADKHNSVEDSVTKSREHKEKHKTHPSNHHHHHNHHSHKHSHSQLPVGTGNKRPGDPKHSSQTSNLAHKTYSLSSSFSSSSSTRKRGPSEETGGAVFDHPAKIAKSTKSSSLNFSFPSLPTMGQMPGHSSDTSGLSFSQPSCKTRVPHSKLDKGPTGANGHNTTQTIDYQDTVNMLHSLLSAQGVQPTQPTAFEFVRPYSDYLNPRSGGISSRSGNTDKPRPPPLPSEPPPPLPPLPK
# Chain of CDK9/cyclin T1 (P50750 whole entry, the tested form may be a part): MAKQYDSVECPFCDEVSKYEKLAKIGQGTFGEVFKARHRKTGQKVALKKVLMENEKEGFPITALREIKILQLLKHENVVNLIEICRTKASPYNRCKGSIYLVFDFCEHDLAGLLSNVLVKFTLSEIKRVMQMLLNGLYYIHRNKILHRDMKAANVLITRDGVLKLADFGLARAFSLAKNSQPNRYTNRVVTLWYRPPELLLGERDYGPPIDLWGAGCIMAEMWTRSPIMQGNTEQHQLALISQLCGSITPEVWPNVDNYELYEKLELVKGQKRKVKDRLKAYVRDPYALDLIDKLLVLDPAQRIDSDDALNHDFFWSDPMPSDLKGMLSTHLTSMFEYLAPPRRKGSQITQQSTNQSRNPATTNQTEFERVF
# MDA-MB-468 = assay: Antitumor activity against human MDA-MB-468 cells assessed as cell growth inhibition at 10 uM incubated for 48 hrs by sulforhodamine B assay; type: functional; conditions: read-out: GI; procedure, shortened: as §1
# CAKI-1 = assay: Antitumor activity against human CAKI-1 cells assessed as cell growth inhibition at 10 uM incubated for 48 hrs by sulforhodamine B assay; type: functional; conditions: read-out: GI; procedure, shortened: as §1
# KM12 = assay: Antitumor activity against human KM12 cells assessed as cell growth inhibition at 10 uM incubated for 48 hrs by sulforhodamine B assay; type: functional; conditions: read-out: GI; procedure, shortened: as §1
smiles,measurement,setting,value
Cc1ccc(-c2nc3c(/N=N/c4ccc(S(N)(=O)=O)cc4)c(N)nn3c(N)c2C#N)cc1,inhibition of growth at 10 µM,HCT-116,86%
same,inhibition of growth at 10 µM,SN12C,67%
same,Ki,Carbonic anhydrase 12,48.8 nM
same,inhibition of growth at 10 µM,NCI-H460,72%
same,inhibition of growth at 10 µM,NCI-H322M,34%
same,inhibition of growth at 10 µM,HOP-62,57%
same,inhibition of growth at 10 µM,DU-145,65%
same,inhibition of growth at 10 µM,NCI-H226,35%
same,inhibition of growth at 10 µM,NCI-H522,71%
same,inhibition of growth at 10 µM,T47D,66%
same,inhibition of growth at 10 µM,SNB-75,51%
same,inhibition of growth at 10 µM,MOLT-4,96%
same,inhibition of growth at 10 µM,SF-539,69%
same,IC50,[1],11600 nM
same,inhibition of growth at 10 µM,BT-549,44%
same,Ki,Carbonic anhydrase 1,3530 nM
same,inhibition of growth at 10 µM,MCF7,72%
same,inhibition of growth at 10 µM,UO-31,31%
same,inhibition of growth at 10 µM,SK-MEL-2,73%
same,inhibition of growth at 10 µM,RXF 393,72%
same,inhibition of growth at 10 µM,Malme-3M,51%
same,inhibition of growth at 10 µM,U-251,68%
same,inhibition of growth at 10 µM,SK-MEL-5,152%
same,Ki,Carbonic anhydrase 9,44.3 nM
same,inhibition of growth at 10 µM,CCRF-CEM,88%
same,inhibition of growth at 10 µM,MDA-MB-231,60%
same,inhibition of growth at 10 µM,HOP-92,80%
same,inhibition of growth at 10 µM,PC-3,68%
same,inhibition of growth at 10 µM,Hs-578T,61%
same,inhibition of growth at 10 µM,IGROV-1,63%
same,inhibition of growth at 10 µM,SF-268,65%
same,Ki,Carbonic anhydrase 2,638 nM
same,inhibition of growth at 10 µM,LOX IMVI,78%
same,IC50,CDK9/cyclin T1,> 12500 nM
same,inhibition of growth at 10 µM,MDA-MB-468,94%
same,inhibition of growth at 10 µM,CAKI-1,59%
same,inhibition of growth at 10 µM,KM12,71%
